For assay [1], the system named is Mus musculus. Kind of assay: Minimum dose required when administered intraperitoneally in mice as the sodium salt in water in a single dose. It is filed as functional. The method, boiled down: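 The minimum dose giving the cited necrosis level in sc colon 38 tumors (4-8 mm) in BDF1 mice. It was taken from a full dose profile at 1.5-fold intervals, given as a single ip dose of the sodium salt in water. The ceiling was 750 mg/kg or the maximum tolerated dose, defined as the highest dose causing no deaths in 24 h. Tumor histology was read at 24 h.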

For assay [2], the system named is MC-38. Kind of assay: Antitumor activity against the subcutaneously implanted C38 colon tumor in mice. On the set-up: concentration or dose not given beside the values. The class given is functional, Mus musculus. The method, boiled down: (§1)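 Colon 38 fragments were implanted sc in BDF1 mice and grown to 4-8 mm diameter. Each mouse then got a single ip dose of the sodium salt in water, with light excluded. Doses rose in 1.5-fold steps up to 750 mg/kg or the maximum tolerated dose. Tumors were removed 24 h later, formalin-fixed, and sections were stained with hematoxylin/eosin. Necrosis was scored: ++ >90%, + 50-90%, − <50%. Groups of five mice, with 2-3 independent determinations per dose.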

Assay [3] relates to Mus musculus. Nature of the assay: Compound was evaluated in vivo, for antitumor activity, against the subcutaneously implanted C38 colon tumor in mice; 50-90%. The class given is functional. The method, boiled down:
as §1

Assay [4] has as its system Mus musculus. Nature of the assay: Compound was evaluated in vivo, for antitumor activity, against the subcutaneously implanted C38 colon tumor in mice; 50-90%.

Some results are limits rather than exact numbers.

As to `O=C(O)Cc1cccc2c(=O)c3cccc(Cl)c3oc12`, the “minimum dose giving tumor necrosis” value in assay [1] was 150 mg/kg. This compound gave an Activity in assay [2] of 90%.

For `O=C(O)Cc1cccc2c(=O)c3ccccc3oc12`, the “minimum dose giving tumor necrosis” value in assay [1] was 220 mg/kg. Also, in assay [2], the Activity was over 90%. The corresponding values for `Cc1cccc2c(=O)c3cccc(CC(=O)O)c3oc12` are 30 mg/kg and over 90%. Take `Cc1c(N(C)C)ccc2c(=O)c3cccc(CC(=O)O)c3oc12`: the “minimum dose giving tumor necrosis” value in assay [1] amounted to 45 mg/kg. Take `O=C(O)Cc1cccc2c(=O)c3ccc4c(c3oc12)CCC4`: the “minimum dose giving tumor necrosis” value in assay [1] is 45 mg/kg. Further, the Activity in assay [2] is listed as over 90%. As for `Cc1cccc2c(=O)c3c(C)ccc(CC(=O)O)c3oc12`, the “minimum dose giving tumor necrosis” value in assay [1] was 65 mg/kg. In assay [2], this compound registered an Activity of over 90%. As to `Cc1c(Br)ccc2c(=O)c3cccc(CC(=O)O)c3oc12`, the “minimum dose giving tumor necrosis” value in assay [1] came out at 45 mg/kg. The compound further yielded an Activity in assay [2] of over 90%. The corresponding values for `O=C(O)Cc1cccc2c(=O)c3ccc4ccccc4c3oc12` are 65 mg/kg and over 90%. The corresponding values for `Cc1cc(CC(=O)O)c2oc3c(C)cccc3c(=O)c2c1` are 220 mg/kg and over 90%.

In the case of `COc1ccc2c(=O)c3cccc(CC(=O)O)c3oc2c1C`, the “minimum dose giving tumor necrosis” value in assay [1] is 30 mg/kg. The Activity in assay [2] is reported as over 90%. The corresponding values for `Cc1c(Cl)ccc2c(=O)c3cccc(CC(=O)O)c3oc12` are 30 mg/kg and over 90%. For `O=C(O)Cc1cccc2c(=O)c3cc4ccccc4cc3oc12`, in assay [1], the “minimum dose giving tumor necrosis” value was 330 mg/kg. The same compound had an Activity in assay [3] of 50%. Regarding `Cc1c(F)ccc2c(=O)c3cccc(CC(=O)O)c3oc12`, in assay [1], the “minimum dose giving tumor necrosis” value worked out at 45 mg/kg. In addition, the Activity in assay [2] was over 90%.

Take `Cc1ccc2c(=O)c3cccc(CC(=O)O)c3oc2c1Cl`: in assay [1], the “minimum dose giving tumor necrosis” value is 100 mg/kg. Besides, in assay [2], the Activity is over 90%. As for `O=C(O)Cc1cccc2c(=O)c3ccc(Cl)c(Cl)c3oc12`, the “minimum dose giving tumor necrosis” value in assay [1] came out at 100 mg/kg. Also, in assay [4], the Activity was 50%. Turning to `Cc1ccc2c(=O)c3cccc(C)c3oc2c1CC(=O)O`, the “minimum dose giving tumor necrosis” value in assay [1] stood at 45 mg/kg. In assay [2], the Activity is given as over 90%. Taken in the same sequence, the figures for `O=C(O)Cc1cccc2c(=O)cc(-c3ccccc3)oc12` [MITOFLAXONE] were 330 mg/kg and over 90%.

In the case of `Cc1ccc2c(=O)c3cccc(CC(=O)O)c3oc2c1C` [VADIMEZAN], the “minimum dose giving tumor necrosis” value in assay [1] was determined as 30 mg/kg. Further, the Activity in assay [2] is reported as over 90%.
